Experimental data as given in ChEMBL document CHEMBL5149984, “Discovery of HN37 as a Potent and Chemically Stable Antiepileptic Drug Candidate” (J Med Chem, 2021).

What was measured:
[1] = molecular target: Potassium voltage-gated channel subfamily KQT member 2/member 3 (Rattus norvegicus) (UniProt O88943+O88944); test: Agonist activity at rat KCNQ2/3 channel expressed in CHO cells assessed as shift of half voltage of maximal activation at 10 uM by patch clamp method; assay type: cell-based; details: filed as agonist
Outline: (§1)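 Whole-cell patch clamp at room temperature on CHO cells (DMEM/F12, 10% FBS) transiently co-transfected with EGFP and hKCNQ1, rKCNQ2, rKCNQ3 A278T, hKCNQ4 or hKCNQ5; KCNQ2/3 at 1:1 cDNA ratio. Pipette solution 145 mM KCl, 5 mM MgATP, pH 7.3; bath 140 mM NaCl, 5 mM KCl, pH 7.4, under perfusion. V1/2 from Boltzmann fits; I/I0 is current amplitude with versus without compound; n = 4−6.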

[2] = molecular target: Potassium voltage-gated channel subfamily KQT member 5 (Homo sapiens) (UniProt Q9NR82); test: Agonist activity at human KCNQ5 channel expressed in CHO cells assessed as amplitude change of outward current at 10 uM by patch clamp method; assay type: cell-based; details: filed as agonist; outline: as §1
[3] = Half life in Kunming mouse plasma at 2 mg/kg, iv measured upto 24 hrs by LC-MS/MS method; assay type: ADME, organism-based
Outline: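 Male KM mice (n = 3 per time point) given 2 mg/kg i.v. in normal saline with 1% Tween 80, diluted from the oral formulation. Retro-orbital plexus blood taken at 0.083–24 h. Plasma extracted with acetonitrile plus internal standard and assayed by LC−MS/MS.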

[4] = Volume of distribution at steady state in Kunming mouse plasma at 2 mg/kg, iv measured upto 24 hrs by LC-MS/MS method; assay type: ADME, organism-based; details: in vivo
Outline: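 Male KM mice (18–24 g), fasted 12 h before and 2 h after dosing, n = 3 per time point. Oral dose in 5% DMSO/5% Tween 80/90% saline; i.v. dose is that formulation diluted in saline with 1% Tween 80. Blood sampled 0.25–24 h after oral dosing, 0.083–24 h after i.v.; whole brain taken after oral dosing. Acetonitrile extraction with internal standard, LC-MS/MS.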

[5] = Ratio of AUC(0 to t) in Kunming mouse brain to plasma at 5 mg/kg, po measured upto 24 hrs by LC-MS/MS method; assay type: ADME, organism-based; details: brain and plasma
Outline: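 Male KM mice (18−24 g) fasted 12 h before and 2 h after dosing, given 5 mg/kg orally in 5% DMSO/5% Tween 80/90% normal saline (n = 3 per time point). Aortic blood taken at 0.25–24 h and whole brain collected. Acetonitrile extraction with internal standard, then LC−MS/MS. Bioavailability calculated against the 2 mg/kg i.v. arm.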

[6] = Tmax in Sprague-Dawley rat at 6 mg/kg, po measured upto 24 hrs by LC-MS/MS method; assay type: ADME, organism-based; details: in vivo
Outline: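 Male SD rats (180–220 g) dosed orally at 2, 6 and 20 mg/kg, handled like the mice: fasting, 5% DMSO/5% Tween 80/saline vehicle, acetonitrile extraction, LC-MS/MS of plasma. In a separate set at 6 mg/kg p.o., blood and brain were sampled together.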

[7] = Cmax in Sprague-Dawley rat at 2 mg/kg, po measured upto 24 hrs by LC-MS/MS method; assay type: ADME, organism-based; set-up: time < 24 hrs, dose 2 mg/kg, route po; details: in vivo
Outline: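 Male SD rats (180−220 g) dosed orally at 2, 6 or 20 mg/kg in escalating fashion, handled as in the mouse study: 12 h fast, acetonitrile extraction of plasma, LC−MS/MS quantification. AUC0−t by trapezoidal method to the last measurable concentration.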

[8] = Cmax in Sprague-Dawley rat brain at 6 mg/kg, po measured upto 24 hrs by LC-MS/MS method; assay type: ADME, organism-based; set-up: time < 24 hrs, dose 6 mg/kg, route po
Outline: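 Male SD rats (180−220 g) given single oral doses of 2, 6 and 20 mg/kg; handled as in the mouse PK study (fasted 12 h before and 2 h after dosing, 5% DMSO/5% Tween 80/90% saline formulation). In a separate 6 mg/kg p.o. set, blood and brain were sampled together. Plasma and brain levels by LC−MS/MS.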

[9] = molecular target: Cytochrome P450 2B6 (Homo sapiens, UniProt P20813); test: Time dependent inhibition of human liver microsome CYP2B6 preincubated for 0.5 hrs in absence of NADPH followed by substrate addition by LC-MS/MS method; assay type: ADME, microsomes
Outline: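 Human liver microsomes preincubated 0.5 h with 0.10–50 μM test compound, with or without NADPH, then CYP-specific probe substrate added and incubation continued. Metabolite measured by LC-MS/MS; % activity remaining relative to no-compound control; IC50 fitted by Probit model. For CYP3A4, midazolam 1′-hydroxylation and testosterone 6β-hydroxylation were read separately.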

[10] = molecular target: CYP2B6 (Homo sapiens, UniProt P20813); test: Ratio of IC50 for human liver microsome CYP2B6 in absence of NADPH to IC50 for human liver microsome CYP2B6 in presence of NADPH; details: liver microsomes, read-out: Ratio IC50
[11] = molecular target: T1, Potassium voltage-gated channel subfamily KQT member 4 (Homo sapiens) (UniProt P56696); test: Agonist activity at human KCNQ4 channel expressed in CHO cells assessed as shift of half voltage of maximal activation at 0.1 uM by patch clamp method; assay type: cell-based; details: filed as agonist; outline: as §1
T1 sequence (whole entry): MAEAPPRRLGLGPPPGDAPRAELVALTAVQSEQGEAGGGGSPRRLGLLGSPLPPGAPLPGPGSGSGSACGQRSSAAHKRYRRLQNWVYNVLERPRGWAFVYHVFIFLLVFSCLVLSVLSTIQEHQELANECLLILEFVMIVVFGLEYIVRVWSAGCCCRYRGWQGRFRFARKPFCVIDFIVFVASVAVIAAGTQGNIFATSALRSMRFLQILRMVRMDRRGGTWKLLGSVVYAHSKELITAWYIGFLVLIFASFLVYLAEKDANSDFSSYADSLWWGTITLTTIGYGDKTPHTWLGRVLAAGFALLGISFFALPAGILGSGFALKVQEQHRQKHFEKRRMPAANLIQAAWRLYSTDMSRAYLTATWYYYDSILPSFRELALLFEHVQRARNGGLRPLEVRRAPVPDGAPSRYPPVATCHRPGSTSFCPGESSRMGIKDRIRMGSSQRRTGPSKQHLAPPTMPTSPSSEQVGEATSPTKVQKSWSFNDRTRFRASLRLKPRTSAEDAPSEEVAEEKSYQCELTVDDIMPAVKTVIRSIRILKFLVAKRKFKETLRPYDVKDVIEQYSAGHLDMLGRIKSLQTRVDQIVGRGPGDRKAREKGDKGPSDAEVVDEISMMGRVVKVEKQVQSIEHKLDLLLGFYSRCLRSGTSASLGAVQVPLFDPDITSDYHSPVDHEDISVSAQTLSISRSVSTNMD

[12] = molecular target: Potassium voltage-gated channel subfamily KQT member 2 (Rattus norvegicus) (UniProt O88943); test: Potency index, ratio of retigabine EC50 to test compound EC50 for agonist activity at rat KCNQ2 channel expressed in CHO cells by patch clamp method; assay type: cell-based
[13] = Neurotoxicity in Kunming mouse assessed as motor impairment rate at 150 mg/kg, po after 1 hr by rotarod test; assay type: toxicity, organism-based; details: in vivo
Outline: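 Male KM mice dosed intragastrically with compound freshly suspended in 0.5% CMC-Na. Rotarod performance scored 1 h after dosing as the fraction of animals showing motor impairment. Fisher's exact test versus vehicle; TD50 from nonlinear dose−response fit.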

Sequence of Cytochrome P450 2B6 (P20813 whole entry): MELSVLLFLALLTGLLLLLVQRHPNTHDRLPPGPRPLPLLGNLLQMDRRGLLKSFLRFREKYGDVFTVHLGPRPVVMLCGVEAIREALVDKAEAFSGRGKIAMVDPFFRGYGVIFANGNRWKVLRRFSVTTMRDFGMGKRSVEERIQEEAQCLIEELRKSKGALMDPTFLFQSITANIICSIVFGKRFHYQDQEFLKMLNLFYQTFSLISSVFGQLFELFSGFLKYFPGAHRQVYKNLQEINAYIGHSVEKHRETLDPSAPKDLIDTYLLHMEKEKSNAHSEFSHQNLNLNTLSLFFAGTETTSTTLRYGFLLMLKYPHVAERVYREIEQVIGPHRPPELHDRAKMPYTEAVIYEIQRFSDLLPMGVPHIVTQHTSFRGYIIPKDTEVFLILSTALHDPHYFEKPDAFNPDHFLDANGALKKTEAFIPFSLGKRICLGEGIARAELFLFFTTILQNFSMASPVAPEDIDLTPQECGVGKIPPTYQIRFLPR
Sequence of CYP2B6 (P20813 whole entry): as above
Sequence of Potassium voltage-gated channel subfamily KQT member 5 (Homo sapiens) (Q9NR82 whole entry): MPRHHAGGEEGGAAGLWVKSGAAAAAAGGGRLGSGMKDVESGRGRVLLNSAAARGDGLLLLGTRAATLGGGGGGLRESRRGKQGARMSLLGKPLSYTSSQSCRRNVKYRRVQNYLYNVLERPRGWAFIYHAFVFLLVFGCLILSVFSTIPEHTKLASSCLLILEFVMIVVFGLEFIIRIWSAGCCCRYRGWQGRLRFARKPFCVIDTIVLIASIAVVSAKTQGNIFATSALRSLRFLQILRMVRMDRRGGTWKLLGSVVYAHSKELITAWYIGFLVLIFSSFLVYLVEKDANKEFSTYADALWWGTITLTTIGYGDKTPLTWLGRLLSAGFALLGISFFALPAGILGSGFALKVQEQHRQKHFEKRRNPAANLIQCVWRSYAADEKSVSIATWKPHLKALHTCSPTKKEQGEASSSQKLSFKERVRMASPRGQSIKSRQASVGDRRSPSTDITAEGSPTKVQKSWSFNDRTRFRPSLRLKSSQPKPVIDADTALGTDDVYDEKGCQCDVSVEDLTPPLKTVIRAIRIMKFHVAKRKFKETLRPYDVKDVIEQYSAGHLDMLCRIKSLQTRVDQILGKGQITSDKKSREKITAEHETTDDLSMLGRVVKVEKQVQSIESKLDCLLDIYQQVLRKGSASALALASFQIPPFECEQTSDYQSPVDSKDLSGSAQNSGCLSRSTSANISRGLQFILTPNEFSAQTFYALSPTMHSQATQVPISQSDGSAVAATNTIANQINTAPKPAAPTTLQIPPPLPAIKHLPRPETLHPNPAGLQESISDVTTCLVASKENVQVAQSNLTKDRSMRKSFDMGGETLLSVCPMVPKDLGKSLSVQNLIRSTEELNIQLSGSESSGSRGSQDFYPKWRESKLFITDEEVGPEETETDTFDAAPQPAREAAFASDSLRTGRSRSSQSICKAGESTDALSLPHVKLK
Sequence of Potassium voltage-gated channel subfamily KQT member 2 (Rattus norvegicus) (O88943 whole entry): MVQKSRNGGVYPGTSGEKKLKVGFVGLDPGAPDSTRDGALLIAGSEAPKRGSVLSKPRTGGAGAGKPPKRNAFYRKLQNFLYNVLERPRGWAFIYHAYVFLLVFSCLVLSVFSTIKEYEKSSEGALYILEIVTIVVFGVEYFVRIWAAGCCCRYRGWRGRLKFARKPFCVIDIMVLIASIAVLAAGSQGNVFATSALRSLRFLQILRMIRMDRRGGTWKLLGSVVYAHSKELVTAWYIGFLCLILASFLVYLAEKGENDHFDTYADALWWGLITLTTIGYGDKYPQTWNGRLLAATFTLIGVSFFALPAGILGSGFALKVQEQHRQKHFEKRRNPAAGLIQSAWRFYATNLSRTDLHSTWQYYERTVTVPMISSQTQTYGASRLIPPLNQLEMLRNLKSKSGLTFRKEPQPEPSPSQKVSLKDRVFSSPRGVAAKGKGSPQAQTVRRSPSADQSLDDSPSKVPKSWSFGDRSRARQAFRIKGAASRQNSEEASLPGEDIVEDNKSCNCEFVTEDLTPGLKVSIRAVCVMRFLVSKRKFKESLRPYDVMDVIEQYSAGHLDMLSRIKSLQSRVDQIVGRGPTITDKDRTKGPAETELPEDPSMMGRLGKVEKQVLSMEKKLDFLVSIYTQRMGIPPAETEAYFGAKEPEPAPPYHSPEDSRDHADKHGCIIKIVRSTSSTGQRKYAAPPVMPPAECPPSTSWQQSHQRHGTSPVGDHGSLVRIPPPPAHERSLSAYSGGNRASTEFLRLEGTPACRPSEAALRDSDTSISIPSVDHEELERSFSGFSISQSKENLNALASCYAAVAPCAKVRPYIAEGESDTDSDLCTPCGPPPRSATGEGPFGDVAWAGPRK

| Structure (SMILES) | Activity [1] | Activity [2] | half-life [3] | Vdss [4] | Kp at 24 h [5] | Tmax [6] | Cmax [7] | Cmax [8] | IC50 [9] | IC50 shift [10] | Activity [11] | Ratio EC50 [12] | Activity [13] |
| --- | --- | --- | --- | --- | --- | --- | --- | --- | --- | --- | --- | --- | --- |
| CCOC(=O)Nc1ccc(NCc2ccc(F)cc2)cc1N [EZOGABINE] | -34.3 mV | 3.04 | – | – | – | – | – | – | – | – | – | – | – |
| C#CCN(Cc1ccc(F)cc1)c1cc(C)c(NC(=O)OC)c(C)c1 | – | – | 48 min | 2.89 L/kg | 2.23 | 40.2 min | 88.2 ng/mL | 578 ng/mL | 141 µM | > 1.5 | -56.6 mV | 55 | 87.5% |
